Only some compounds are listed: those with a hit (about 2.9% of all), similar ones and a draw of the others.
Ins promoter up = insulin promoter activators in MIN6 cells, imaging, high-content screening, mouse beta cells; MIN6 insulin promoter-GFP reporter; stronger effect = higher value; z-score at 5 µM; actives 0.3% (n = 190,000); AID 1625, 2009;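 active = z-score above 3 at 5 µM with at least 500 cells counted in the well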
MT stabilize HCS = microtubule stabilizers in HeLa cells, primary screen, imaging, high-content imaging | % tubulin-high responders, % at 10 µM | AID 2205, 2009 | HeLa tubulin immunostaining HCS, 24 h; share of cells brighter than vehicle mean+2SD | actives 0.83% (n = 200,000);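 active = plate Z-score above 3 for both tubulin-high and condensed-nucleus cell shares, with cell loss under 80%, at 10 µM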;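 note: anti alpha tubulin signal scored within the nucleus-defined area of each cell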
b-catenin transl = modulators of beta-catenin nuclear translocation, primary screen, imaging, HeLa cells, immunofluorescence, high-content; nuclear translocation activity, % at 5 µM; actives 0.3% (n = 190,000);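 active = nuclear translocation activity above 50% at 5 µM, with a well cell count of 50 or more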;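 note: per-cell ratio of nuclear to cytoplasmic median beta-catenin stain intensity; plate controls were DMSO negative control for no effect and GSK-3 inhibitor IX positive control for full effect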
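assay system = human HeLa cells, endogenous beta-catenin | times = compound treatment 24 h, 37°C, 5% CO2 | detection = Anti-beta-catenin immunofluorescence on PFA-fixed, Triton-permeabilized cells, DAPI nuclei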
Wee1 degr inh = Wee1 degradation inhibitors, primary screen, cell-based, HeLa, Wee1K328M-luciferase, luminescence. HeLa Luc-Wee1K328M stability; 100% = proteasome inhibitor MG132 effect. reporter increase, % at 5 µM. actives 1.2% (n = 220,000). AID 1321, 2008;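 active = activation above the mean of all tested compounds plus 3 SD, set per screening run, cut at about 8.8% in these data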;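 note: cells exposed to compound for 20 h before luminescence read; 0% = DMSO alone and 100% = MG132 at 30 µM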
Target sequence (P30291 whole entry K328M): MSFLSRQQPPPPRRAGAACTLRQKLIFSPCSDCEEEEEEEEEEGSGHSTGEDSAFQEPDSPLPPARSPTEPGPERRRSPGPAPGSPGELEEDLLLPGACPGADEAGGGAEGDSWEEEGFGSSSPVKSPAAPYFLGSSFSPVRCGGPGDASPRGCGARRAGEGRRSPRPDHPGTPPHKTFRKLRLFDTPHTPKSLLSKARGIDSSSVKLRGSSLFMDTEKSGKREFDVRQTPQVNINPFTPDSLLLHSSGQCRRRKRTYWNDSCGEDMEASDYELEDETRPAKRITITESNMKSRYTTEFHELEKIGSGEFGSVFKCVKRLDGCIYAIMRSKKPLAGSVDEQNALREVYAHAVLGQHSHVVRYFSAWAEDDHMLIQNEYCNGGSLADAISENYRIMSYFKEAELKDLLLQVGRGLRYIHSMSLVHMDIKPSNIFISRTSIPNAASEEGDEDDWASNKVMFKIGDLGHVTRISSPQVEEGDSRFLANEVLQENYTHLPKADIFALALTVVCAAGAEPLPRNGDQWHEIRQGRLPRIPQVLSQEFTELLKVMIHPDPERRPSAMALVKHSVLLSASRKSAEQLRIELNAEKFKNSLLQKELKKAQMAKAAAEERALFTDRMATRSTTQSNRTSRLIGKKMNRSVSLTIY
Autophagy HCS = autophagy modulators in MEF cells, primary screen, imaging, high-content, MEF GFP-LC3 | MEF GFP-LC3 puncta imaging; test concentration mostly 10 µM | actives 0.98% (n = 190,000) | calls only at 10 µM (by protocol) | AID 463193, 2010;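 active = percentage of spot-positive cells more than 3 SD above its plate mean, without a fluorescence outlier flag or 80% toxicity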;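 note: spot-positive cell cutoff set from DMSO-treated cells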
Wee1 degr conf = Wee1 degradation inhibitors, confirmation, cell-based, HeLa, Wee1K328M-luciferase, luminescence, triplicate. shares compounds with Wee1 degr inh. HeLa Luc-Wee1K328M degradation; vehicle 0%, proteasome-blocked wells 100%. activation, % at 5 µM. actives 4% (n = 1,100). AID 1410, 2008; in the data active = activation above about 8.9%
The depositor's hits bear a star; i = inactive; ? = inconclusive; · = no result given; + = active, no number.

SMILES	Ins promoter up	MT stabilize HCS	b-catenin transl	Wee1 degr inh	Autophagy HCS	Wee1 degr conf
CC(C)n1c(NCCO)nc2ccccc21	1.3	2	0	11*	i	-1
COc1ccccc1N1CCN(C2=Nc3cccc4cccc2c34)CC1	-0.31	4	0	15*	i	2
Cc1ccc(OCC(=O)N/N=C\c2cn(C)c3ccccc23)c([N+](=O)[O-])c1	-0.32	8	-1	-1	i	·
C=C(C)CNC(=S)N/N=C/c1c(F)cccc1F	-0.16	5	2	14*	i	0
O=C(CCc1nc(-c2ccccc2F)no1)NC1CCCCC1	-0.27	2	·	-2	i	·
O=C(CCSCc1ccccc1Cl)NCc1cccs1	0.75	2	0	-2	i	·
O=C(N/N=C/c1cccc(Cl)c1Cl)Nc1ccccc1	·	1	-3	1	i	·
COC(=O)c1ccc(/C=N/NC(=O)c2ccccc2Cl)cc1	·	3	-2	1	i	·
CCOc1ccc(-n2c(O)c(/C=N/NC(=O)C3COc4ccccc4O3)c3ccccc3c2=O)cc1 (stereo not given)	·	4	2	3	i	·
COc1ccc(Br)cc1CNC(=O)CCCc1cn(C)c2ccccc12	-0.07	3	-2	11*	i	-4
COc1ccc(Nc2nc(S(=O)(=O)c3ccc(C)cc3)c(Cl)s2)cc1	-0.53	5	2	11*	i	2
CCOC(=O)Cn1c(=NC(=O)CSC(C)=O)sc2ccccc21	-0.1	1	1	16*	i	3
O=C(CCc1n[nH]c(=O)[nH]c1=O)Nc1cccc([N+](=O)[O-])c1	·	4	0	13*	i	-2
Cc1csc(SCC(=O)NCc2ccccc2Cl)n1	-0.62	2	-1	-2	i	·
O=C(NC(=S)Nc1ccc2c(c1)OCCO2)c1cccc(Br)c1	0.4	5	·	2	i	·
O=[N+]([O-])c1ccccc1/C=N/n1c(C(F)(F)F)n[nH]c1=S	0.58	2	-4	12*	i	1
Cc1cc(/C=C2\SC(=S)NC2=O)c(C)n1-c1cccc(O)c1	1.2	·	-6	3	·	·
Cc1cc(NC(=O)CSc2nc3c(sc4ccccc43)c(=O)n2CCc2ccccc2)n[nH]1	-0.55	2	·	2	i	·
CCOC(=O)Nc1ccc(S(=O)(=O)N2CCOCC2)cc1	1.4	4	-1	2	i	·
COc1cc(/C=N/Nc2nc(=O)[nH]nc2C)ccc1O	0.56	·	1	17*	·	-3
Cc1ccc(C2=NN(S(C)(=O)=O)C(c3cccs3)C2)cc1 (stereo not given)	-0.38	2	-1	11*	i	6
C=CCNC(=S)NNc1nc(Nc2ccccc2)nc(N2CCCCC2)n1	-0.49	1	2	11*	i	1
C/C(=N/NC(N)=S)c1ccc(Br)s1	-0.39	2	3	-1	i	·
c1ccc2oc(-c3ccn[nH]3)cc2c1	2.2	·	0	5	·	·
CCOC(=O)Cc1c(C)nc2c(-c3ccc(OC)cc3)c(C)nn2c1C	-0.35	4	-4	3	i	·
SMILES	Ins promoter up	MT stabilize HCS	b-catenin transl	Wee1 degr inh	Autophagy HCS	Wee1 degr conf
COC(=O)c1ccc(COc2ccccc2/C=C(\C#N)C(=O)Nc2ccccc2C)cc1	0.01	4	-2	20*	i	-1
NNC(=O)CNc1ccccc1Cl	-0.08	2	-1	11*	i	-1
C=CCn1c(N)c(C(=O)Nc2ccccc2)c2nc3ccccc3nc21	-1.8	4	·	15*	i	6
O=c1[nH]c(SCc2ccccc2)nc2[nH]ncc12	-0.29	2	-1	1	i	·
NNC(=O)CN1C(c2ccccc2Br)=Nc2ccc(Br)cc2C1c1ccccc1 (stereo not given)	-0.3	4	2	11*	i	-1
Cc1onc(-c2c(Cl)cccc2Cl)c1C(=O)N1CCN(c2ncccn2)CC1	0.01	1	-1	-4	i	·
COc1ccc(-c2nc(C)ncc2-c2csc(C)n2)c(O)c1	-0.09	1	-2	1	i	·
On1onc2c3cc(-c4ccccc4)nc3ccc21	?	2	3	39*	i	30*
COc1ccccc1NC(=S)NC(=O)/C=C/c1ccco1	0.23	4	0	-3	i	·
CCc1ccc(C2NC(=S)NC3=C2C(=O)CC(C)(C)C3)cc1 (stereo not given)	1.4	6	4	2	i	·
CC(=O)Nc1cc(C(=O)N2CCc3ccccc3C2)ccc1Sc1ccc(F)cc1	-0.06	2	1	3	i	·
O=S(=O)(C/C(=C/CO)S(=O)(=O)c1ccccc1)c1ccccc1	0.55	1	-1	13*	i	8.8*
O=CN1CCN(C(=O)c2ccc(-c3nc4ccccc4s3)s2)CC1	0.28	3	0	17*	i	2
Cc1ccc(/C=C/C2=Cc3c(sc(NC(=O)CSc4n[nH]c(N)n4)c3C#N)C(C)(C)C2)o1	-0.82	3	3	-2	i	·
Cc1ccc(NC(=O)COC(=O)CNC(=O)c2ccc(Br)cc2)c(C)c1	1.1	5	-1	14*	i	1
CCOC(=O)CSc1nc2cc(C(F)(F)F)cnc2n1C	-0.03	·	-1	11*	·	2
O=C(Nc1ccc(Cl)c(Cl)c1)Nc1nccs1	-0.12	·	12	14*	·	25*
CC1(C)c2ccccc2-n2c1cc1oc(=O)cc(O)c1c2=O	0.88	·	0	15*	·	2
Cc1ccc2nc(-c3ccc4c(c3)NC(=O)CO4)cn2c1	-0.36	·	1	20*	·	5
O=C(c1cc2ccccc2oc1=O)N(Cc1ccccc1)Cc1ccc2c(c1)OCO2	·	4	·	-1	i	·
CCOc1ccc(C(=O)CC(NCc2cccs2)C(=O)O)cc1 (stereo not given)	0.59	3	2	4	i	·
Cc1ccc(-n2nnc(-c3ccnc4ccccc34)n2)cc1	0.61	4	1	3	i	·
O=C(/C=C/c1ccccc1)Nc1ccc(Cl)cn1	0.28	25*	3	11*	i	9.0*

Assay outcomes (PubChem BioAssay)
